In brackets after ≈: the same amount, converted by molar mass. Activity calls are given as the source filed them. The calls are words filed in the database; no cut-off is given here.
Assays:
[1] = Cytotoxicity against human HuH7 cells after 72 hrs by MTT assay; assay type: toxicity, cell-based, Huh-7
In short: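 Huh-7 human hepatocellular carcinoma cells, 4 × 10^3 per well in DMEM with 10% FBS and 1% penicillin-streptomycin-glutamine. Exposed to eight 2-fold dilutions spanning 100 to 0.78 µg/mL for 72 h. MTT added for 2-4 h, then detergent solubilization for 2 h in the dark at room temperature; absorbance read at 570 nm. CC50 is the mean of at least two experiments run in duplicate.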

[2] = system: Plasmodium falciparum; experiment: Antiplasmodial activity against erythrocytic stage of chloroquine/pyrimethamine/cycloguanil resistant-Plasmodium falciparum FCR3 after 48 hrs by [3H]-hypoxanthine incorporation assay; assay type: functional; details: FCR-3/Gambia
In short: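 FCR3 P. falciparum, resistant to CQ (100 ng/mL) and pyrimethamine (15 nM), was synchronized to rings and grown at 1% parasitemia and 2% haematocrit in group O erythrocytes. Medium was RPMI 1640 with Albumax II, at 37 °C under 2% O2/5.5% CO2. Cells were exposed for 48 h to serial dilutions from 0.05 to 2x10^-6 mg/ml. Read-out was [3H]-hypoxanthine incorporation, in triplicate, two independent assays. IC50 came from dose-response curves.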

[3] = system: Mus musculus; experiment: Toxicity in BALB/c mouse infected with erythrocytic stage of chloroquine-resistant Plasmodium berghei ANKA assessed as weight loss at 0.1 to 10 mg/kg/day, ip administered 3 hrs post infection for 4 days; assay type: organism-based; details: in vivo
[4] = Toxicity in ip dosed BALB/c mouse assessed as mortality measured up to7 days; assay type: organism-based; details: in vivo
In short: (§1)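 For the LD50 test, BALB/c mice were given single ip doses of 50, 100, 200, 500, 600, 800 or 1000 mg/kg BW and observed for mortality over 7 days.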

[5] = system: Plasmodium berghei; experiment: Antiplasmodial activity against erythrocytic stage of chloroquine-resistant Plasmodium berghei ANKA infected in ip dosed BALB/c mouse assessed as reduction in parasitemia administered 3 hrs post infection for 4 days by Giemsa staining based microscopic assay; assay type: functional
In short: (§2)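 Peters' four-day suppressive test. Male naïve BALB/c mice, 25 ± 5 g, 4-5 weeks old, 5 per group, were infected ip on day 0 with 2x10^7 P. berghei ANKA parasitized erythrocytes. Dosing was ip from 2 mg/ml stocks in 10% DMSO, first given 1-3 h post-infection and repeated on days 1-3. Saline went to controls. On day 4, parasitemia was counted on Giemsa tail smears and activity = 100 − (treated/control mean parasitemia)×100.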

[6] = system: Plasmodium berghei; experiment: Antiplasmodial activity against erythrocytic stage of chloroquine-resistant Plasmodium berghei ANKA infected in BALB/c mouse assessed as inhibition of parasitemia at 1 mg/kg/day, ip administered 3 hrs post infection for 4 days by Giemsa staining based microscopic assay relative to control; assay type: functional; in short: as §2
[7] = system: Mus musculus; experiment: Toxicity in BALB/c mouse assessed as mortality at 500 mg/kg, ip measured up to 7 days; assay type: organism-based; details: in vivo, 168 h; in short: as §1
[8] = system: Plasmodium berghei; experiment: Antiplasmodial activity against erythrocytic stage of chloroquine-resistant Plasmodium berghei ANKA infected in BALB/c mouse assessed as inhibition of parasitemia at 10 mg/kg/day, ip administered 3 hrs post infection for 4 days by Giemsa staining based microscopic assay relative to control; assay type: functional; in short: as §2
[9] = system: Plasmodium berghei; experiment: Antiplasmodial activity against erythrocytic stage of chloroquine-resistant Plasmodium berghei ANKA infected in ip dosed BALB/c mouse assessed as increase in mouse survival time administered once daily 3 hrs post infection for 4 consecutive days by Giemsa staining based microscopic assay; assay type: functional, organism-based
In short: (§3)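 BALB/c mice, 5 per group, were infected ip with 2x10^7 P. berghei ANKA parasitized erythrocytes. They were dosed ip at 0.1, 1, 5 or 10 mg/kg/day from 2 mg/ml stocks in 10% DMSO, starting 1-3 h post-infection, once daily on days 0-3. Saline went to controls. Groups were compared by Kaplan-Meier with a log-rank (Mantel-Cox) test.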

[10] = system: Plasmodium berghei; experiment: Antiplasmodial activity against erythrocytic stage of chloroquine-resistant Plasmodium berghei ANKA infected in BALB/c mouse assessed as inhibition of parasitemia at 0.1 mg/kg/day, ip administered 3 hrs post infection for 4 days by Giemsa staining based microscopic assay relative to control; assay type: functional; in short: as §2
[11] = Therapeutic index, ratio of LD50 for BALB/c mouse to ED50 for erythrocytic stage of chloroquine-resistant Plasmodium berghei ANKA infected in BALB/c mouse; details: read-out: Ratio LD50/ED50
In short: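 TI = LD50/ED50. LD50 was taken from BALB/c mice dosed ip at 50-1000 mg/kg and observed for 7 days. ED50 came from the P. berghei ANKA four-day suppressive test with ip dosing.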

[12] = system: Mus musculus; experiment: Toxicity in BALB/c mouse assessed as mortality at 1000 mg/kg, ip measured up to 7 days; assay type: organism-based; details: in vivo, 168 h; in short: as §1
[13] = system: Plasmodium berghei; experiment: Antiplasmodial activity against erythrocytic stage of chloroquine-resistant Plasmodium berghei ANKA infected in BALB/c mouse assessed as inhibition of parasitemia at 5 mg/kg/day, ip administered 3 hrs post infection for 4 days by Giemsa staining based microscopic assay relative to control; assay type: functional; in short: as §2
[14] = system: Plasmodium berghei; experiment: Antiplasmodial activity against erythrocytic stage of chloroquine-resistant Plasmodium berghei ANKA infected in BALB/c mouse assessed as mean survival time at 0.1 to 10 mg/kg/day, ip administered 1 to 3 hrs post infection qd measured on day 4 post last dose by giemsa staining-based microscopic analysis; assay type: functional, organism-based; in short: as §3

`Clc1ccc2c(Nc3ccccc3Br)ccnc2c1` gave a CC50 at 72 h [1] of over 100 µg/mL and an IC50 [2] of 0.17 µg/mL (≈ 0.51 µM).

Work on `Cc1cccc(Nc2ccnc3cc(Cl)ccc23)c1C` yielded a CC50 at 72 h [1] of over 100 µg/mL and an IC50 [2] of 0.036 µg/mL (≈ 0.127 µM).

With `Fc1ccc(Nc2ccnc3cc(Cl)ccc23)cc1` the Activity [3] was “Non-Toxic”, the LD50 at 7 days [4] was 800 mg/kg and the ED50 [5] was 2.06 mg/kg. The inhibition in vivo at 1 mg/kg/day [6] was 32%, the Activity [7] was “Non-Toxic” and the inhibition in vivo at 10 mg/kg/day [8] was 79.1%. For the same compound, the CC50 at 72 h [1] was over 100 µg/mL, the Activity [9] was “Dose-dependent effect” and the inhibition in vivo at 0.1 mg/kg/day [10] was 21.6%. For the same compound, the selectivity ratio [11] was 388, the Activity [12] was “Toxic” and the inhibition in vivo at 5 mg/kg/day [13] was 54.2%. The Activity [14] was “Active” and the IC50 [2] was 0.029 µg/mL (≈ 0.106 µM).

With `Cc1cccc(C)c1Nc1ccnc2cc(Cl)ccc12` the CC50 at 72 h [1] was over 100 µg/mL and the IC50 [2] was 0.046 µg/mL (≈ 0.163 µM).

Work on `Cc1ccc(C)c(Nc2ccnc3cc(Cl)ccc23)c1` yielded a CC50 at 72 h [1] of over 100 µg/mL and an IC50 [2] of 0.46 µg/mL (≈ 1.63 µM).

For `Fc1ccc(Nc2ccnc3cc(Cl)ccc23)c(F)c1`, the CC50 at 72 h [1] was over 100 µg/mL and the IC50 [2] was 0.045 µg/mL (≈ 0.155 µM).

`Clc1ccc(Nc2ccnc3cc(Cl)ccc23)c(Cl)c1` showed a CC50 at 72 h [1] of over 100 µg/mL and an IC50 [2] of 0.76 µg/mL (≈ 2.35 µM).

With `Fc1ccc(Nc2ccnc3cc(Cl)ccc23)cc1Cl` the CC50 at 72 h [1] was over 100 µg/mL and the IC50 [2] was 1.9 µg/mL (≈ 6.19 µM).

For `COc1ccc(OC)c(Nc2ccnc3cc(Cl)ccc23)c1`, the Activity [3] was “Non-Toxic”, the LD50 at 7 days [4] was 800 mg/kg and the ED50 [5] was 2.23 mg/kg. The inhibition in vivo at 1 mg/kg/day [6] was 21.7%, the Activity [7] was “Non-Toxic” and the inhibition in vivo at 10 mg/kg/day [8] was 93.4%. The CC50 at 72 h [1] was over 100 µg/mL, the Activity [9] was “Dose-dependent effect” and the inhibition in vivo at 0.1 mg/kg/day [10] was 12%. The selectivity ratio [11] was 359, the Activity [12] was “Toxic” and the inhibition in vivo at 5 mg/kg/day [13] was 58.1%. The Activity [14] was “Active” and the IC50 [2] was 0.022 µg/mL (≈ 0.0699 µM).

`Fc1cccc(Nc2ccnc3cc(Cl)ccc23)c1` gave a CC50 at 72 h [1] of over 100 µg/mL and an IC50 [2] of 0.098 µg/mL (≈ 0.359 µM).

For `CCN(CC)Cc1cc(Nc2ccnc3cc(Cl)ccc23)ccc1O` [AMODIAQUINE], the ED50 [5] was 1.19 mg/kg, the inhibition in vivo at 1 mg/kg/day [6] was 48.2% and the inhibition in vivo at 10 mg/kg/day [8] was 94.1%. For the same compound, the inhibition in vivo at 0.1 mg/kg/day [10] was 28% and the inhibition in vivo at 5 mg/kg/day [13] was 67.1%.

For `Cc1ccc(Nc2ccnc3cc(Cl)ccc23)cc1C`, the CC50 at 72 h [1] was over 100 µg/mL and the IC50 [2] was 0.16 µg/mL (≈ 0.566 µM).

Work on `Fc1ccc(Nc2ccnc3cc(Cl)ccc23)c(Cl)c1` yielded a CC50 at 72 h [1] of over 100 µg/mL and an IC50 [2] of 0.065 µg/mL (≈ 0.212 µM).

Compound `COc1cc(Nc2ccnc3cc(Cl)ccc23)cc(OC)c1OC` has a CC50 at 72 h [1] of over 100 µg/mL and an IC50 [2] of 0.64 µg/mL (≈ 1.86 µM).

`Cc1cc(F)ccc1Nc1ccnc2cc(Cl)ccc12` showed a CC50 at 72 h [1] of over 100 µg/mL and an IC50 [2] of 0.076 µg/mL (≈ 0.265 µM).

In the case of `Cc1ccc(Nc2ccnc3cc(Cl)ccc23)c(C)c1`, the CC50 at 72 h [1] is reported as over 100 µg/mL and the IC50 [2] is reported as 0.4 µg/mL (≈ 1.41 µM).

Work on `Clc1ccc(Cl)c(Nc2ccnc3cc(Cl)ccc23)c1` yielded a CC50 at 72 h [1] of over 100 µg/mL and an IC50 [2] of 0.056 µg/mL (≈ 0.173 µM).
